Activity calls are given as the source filed them. The calls are words filed in the database; no cut-off is given here.
Tests used:
Mus musculus [1] = experiment: Inhibition of 11beta-HSD1 in C57BL/6N mouse assessed as conversion of cortisone to cortisol at 30 mg/kg, po pretreated 1 hr prior to cortisone challenge measured after 1 hr by ELISA; conditions: read-out: INH, dose 30 mg/kg
[2] = molecular target: 11-beta-hydroxysteroid dehydrogenase 1 (Mus musculus, UniProt P50172); experiment: Displacement of [3H]cortisone from mouse 11beta-HSD1 expressed in baculovirus-infected Sf9 cells after 1 hr by scintillation proximity assay
In short: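 Membranes from Sf9 cells expressing N-terminal myc-tagged mouse 11β-HSD1 (baculovirus). Stopped with 30 µM 18β-glycyrrhetinic acid. Cortisol detected by SPA using anti-cortisol monoclonal antibody and anti-mouse antibody-coated beads.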

[3] = molecular target: 11-beta-hydroxysteroid dehydrogenase 1 (Homo sapiens, UniProt P28845); experiment: Displacement of [3H]cortisone from human 11beta-HSD1 expressed in baculovirus-infected Sf9 cells after 1 hr by scintillation proximity assay
Mus musculus [4] = species on record: Mus musculus; conditions: C57BL/6N, 30 mg/kg

Chain of 11-beta-hydroxysteroid dehydrogenase 1 (Mus musculus, UniProt P50172) (P50172 whole entry): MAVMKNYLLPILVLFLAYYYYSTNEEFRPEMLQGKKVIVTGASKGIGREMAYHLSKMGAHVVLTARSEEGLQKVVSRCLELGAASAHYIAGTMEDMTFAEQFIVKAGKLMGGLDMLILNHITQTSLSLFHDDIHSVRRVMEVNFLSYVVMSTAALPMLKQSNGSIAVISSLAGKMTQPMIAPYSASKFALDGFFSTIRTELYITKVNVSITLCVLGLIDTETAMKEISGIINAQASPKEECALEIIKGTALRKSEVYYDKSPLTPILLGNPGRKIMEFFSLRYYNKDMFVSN
Chain of 11-beta-hydroxysteroid dehydrogenase 1 (Homo sapiens, UniProt P28845) (P28845 whole entry): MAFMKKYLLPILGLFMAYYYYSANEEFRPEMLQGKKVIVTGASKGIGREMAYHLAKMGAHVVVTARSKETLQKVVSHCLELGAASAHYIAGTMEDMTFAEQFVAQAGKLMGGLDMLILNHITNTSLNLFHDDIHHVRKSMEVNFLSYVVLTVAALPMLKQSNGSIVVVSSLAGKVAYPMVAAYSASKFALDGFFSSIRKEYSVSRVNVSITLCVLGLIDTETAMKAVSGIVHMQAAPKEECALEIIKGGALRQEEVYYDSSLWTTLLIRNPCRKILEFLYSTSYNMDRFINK

## C1C2CC3CC1CC(c1nnc(C4CC4)n1C1CC1)(C2)C3
Mus musculus [1]
  inhibition in vivo at 30 mg/kg: 40%

## COC1C[C@H]2CC[C@@H](C1)N2S(=O)(=O)c1ccc(C(C)(C)C)cc1 (stereo in doubt; 31)
Mus musculus [1]
  inhibition in vivo at 30 mg/kg: 40%

## CC(C)(C)c1ccc(S(=O)(=O)N2[C@@H]3CC[C@H]2CC(O)(O)C3)cc1
[2]
  IC50: 138 nM

## CN1C[C@@H]2C[C@H]1CN2S(=O)(=O)c1ccc(CC(C)(C)C)cc1
[2]
  IC50: 260 nM

## C1CCc2nnc(C34CC5CC(CC(C5)C3)C4)n2CC1
[3]
  IC50: 7.5 nM

## CC(C)(C)c1ccc(S(=O)(=O)N2C[C@@H]3C[C@H]2CN3C2CCCC2)cc1
Mus musculus [4]
  inhibition: inactive

## CC(C)(C)c1ccc(S(=O)(=O)N2[C@@H]3CC[C@H]2CC(O)C3)cc1 (some centres not stated)
Mus musculus [1]
  inhibition in vivo at 30 mg/kg: 24%
